In ChEMBL document CHEMBL5724801, “EUbOPEN Chemogenomics Library - Multiplex” (2024):
“And” between values parts separate entries of the source, which are not always exact repeats. Equal values may be shown once.

Columns and labels:
[1] = test system: HEK-293T; test: Multiplex assay against HEK293T; type: toxicity, cell-based; settings: human
Outline: (§1)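 Live cells carried four stains from seeding: Hoechst33342, BioTracker Green Microtubule Cytoskeleton Dye, MitoTracker Red and Annexin V Alexa Fluor 680. They were imaged on a CQ1 microscope at 37°C and 5% CO2 after compound addition. Using CellPathfinder machine-learning gating, cells were split into Hoechst high-intensity objects or normal cells, normal cells into healthy, pyknosed or fragmented nuclei, and pyknosed cells into mitotic or apoptotic; tubulin, mitochondrial-mass and membrane-permeability phenotypes are per cents of healthy-nucleus cells.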

[2] = test system: U2OS; test: Multiplex assay against U2OS; type: toxicity, cell-based; settings: human; outline: as §1
[3] = 24 h, 1 µM, compound concentration 1 uM
[4] = 24 h, 10 µM, compound concentration 10 uM
[5] = 48 h, 1 µM, compound concentration 1 uM
[6] = 48 h, 10 µM, compound concentration 10 uM
[7] = 12 h, 1 µM, compound concentration 1 uM
[8] = 12 h, 10 µM, compound concentration 10 uM

SMILES: O=C1N=C(NCc2cccs2)S/C1=C\c1ccc2ncccc2c1
- Population Pyknosed Nuclei (%) [1, 3]: 22.82% and 63.31%
- Population Tubulin-Different-Phenotype (%) [1, 3]: 10.76% and 13.04%
- Population Apoptotic (%) [1, 4]: 34.38% and 21.57%
- Population Fragmented Nuclei (%) [1, 4]: 2.01% and 4.43%
- Population Healthy Nuclei (%) [1, 4]: 73.87% and 31.01%
- Population Hoechst High Intensity Objects (%) [1, 4]: 0%
- Population Membrane Permeable-Phenotype (%) [1, 4]: 0% and 4.08%
- Population Mitochondria Different-Phenotype (%) [1, 4]: 26.19% and 16.33%
- Population Mitotic Cells (%) [1, 4]: 65.62% and 78.43%
- Population Normal (%) [1, 4]: 100%
- Population Pyknosed Nuclei (%) [1, 4]: 24.12% and 64.56%
- Population Tubulin-Different-Phenotype (%) [1, 4]: 55.78% and 20.41%
- Total Cell Count [1, 4]: 398 and 158
- Population Apoptotic (%) [1, 5]: 12.66% and 16.95%
- Population Fragmented Nuclei (%) [1, 5]: 2.96% and 1.01%
- Population Healthy Nuclei (%) [1, 5]: 86.89% and 69.35%
- Population Hoechst High Intensity Objects (%) [1, 5]: 0% and 0.5%
- Population Membrane Permeable-Phenotype (%) [1, 5]: 4.14% and 2.17%
- Population Mitochondria Different-Phenotype (%) [1, 5]: 20.41% and 24.64%
- Population Mitotic Cells (%) [1, 5]: 87.34% and 83.05%
- Population Normal (%) [1, 5]: 100% and 99.5%
- Population Pyknosed Nuclei (%) [1, 5]: 10.15% and 29.65%
- Population Apoptotic (%) [1, 6]: 37.04% and 39.66%
- Population Fragmented Nuclei (%) [1, 6]: 1.79% and 5.23%
- Population Healthy Nuclei (%) [1, 6]: 91.3% and 56.86%
- Population Hoechst High Intensity Objects (%) [1, 6]: 0%
- Population Membrane Permeable-Phenotype (%) [1, 6]: 0.84% and 2.3%
- Population Mitochondria Different-Phenotype (%) [1, 6]: 87.68% and 60.92%
- Population Mitotic Cells (%) [1, 6]: 62.96% and 60.34%
- Population Normal (%) [1, 6]: 100%
- Total Cell Count [1, 6]: 391 and 153
- Population Apoptotic (%) [2, 7]: 36.36% and 33.33%
- Population Fragmented Nuclei (%) [2, 7]: 2.87% and 8.81%
- Population Healthy Nuclei (%) [2, 7]: 87.42% and 78.76%
- Population Hoechst High Intensity Objects (%) [2, 7]: 0%
- Population Membrane Permeable-Phenotype (%) [2, 7]: 0.51% and 3.95%
- Population Mitotic Cells (%) [2, 7]: 63.64% and 66.67%
- Population Normal (%) [2, 7]: 100%
- Population Pyknosed Nuclei (%) [2, 7]: 9.71% and 12.44%
- Population Tubulin-Different-Phenotype (%) [2, 7]: 1.01% and 1.97%
- Total Cell Count [2, 7]: 453 and 193
- Population Apoptotic (%) [2, 8]: 55% and 44%
- Population Fragmented Nuclei (%) [2, 8]: 1.99% and 5.59%
- Population Healthy Nuclei (%) [2, 8]: 91.39% and 78.88%
- Population Hoechst High Intensity Objects (%) [2, 8]: 0%
- Population Membrane Permeable-Phenotype (%) [2, 8]: 16.67% and 19.69%
- Population Mitotic Cells (%) [2, 8]: 45% and 56%
- Population Normal (%) [2, 8]: 100%
- Population Pyknosed Nuclei (%) [2, 8]: 6.62% and 15.53%
- Population Tubulin-Different-Phenotype (%) [2, 8]: 18.48% and 14.96%
- Total Cell Count [2, 8]: 302 and 161
- Population Apoptotic (%) [2, 3]: 37.5% and 40.54%
- Population Fragmented Nuclei (%) [2, 3]: 1.66% and 6.39%
- Population Healthy Nuclei (%) [2, 3]: 87.71% and 79.7%
- Population Hoechst High Intensity Objects (%) [2, 3]: 0%
- Population Membrane Permeable-Phenotype (%) [2, 3]: 0.95% and 5.19%
- Population Mitochondria Different-Phenotype (%) [2, 3]: 0.19% and 9.91%
- Population Mitotic Cells (%) [2, 3]: 62.5% and 59.46%
- Population Normal (%) [2, 3]: 100%
- Population Pyknosed Nuclei (%) [2, 3]: 10.63% and 13.91%
- Population Tubulin-Different-Phenotype (%) [2, 3]: 0.38% and 1.42%
- Total Cell Count [2, 3]: 602 and 266
- Population Apoptotic (%) [2, 4]: 68.42%
- Population Fragmented Nuclei (%) [2, 4]: 4.38% and 8.12%
- Population Healthy Nuclei (%) [2, 4]: 76.43% and 68.12%
- Population Hoechst High Intensity Objects (%) [2, 4]: 0%
- Population Membrane Permeable-Phenotype (%) [2, 4]: 10.57% and 12.84%
- Population Mitotic Cells (%) [2, 4]: 31.58%
- Population Normal (%) [2, 4]: 100%
- Population Pyknosed Nuclei (%) [2, 4]: 19.19% and 23.75%
- Population Tubulin-Different-Phenotype (%) [2, 4]: 13.66% and 9.17%
- Total Cell Count [2, 4]: 297 and 160
- Population Apoptotic (%) [2, 5]: 47.06% and 45.1%
- Population Fragmented Nuclei (%) [2, 5]: 4.77% and 4%
- Population Healthy Nuclei (%) [2, 5]: 86.23% and 84%
- Population Hoechst High Intensity Objects (%) [2, 5]: 0.09% and 0%
- Population Membrane Permeable-Phenotype (%) [2, 5]: 0.92% and 1.96%
- Population Mitochondria Different-Phenotype (%) [2, 5]: 0.1% and 4.48%
- Population Mitotic Cells (%) [2, 5]: 52.94% and 54.9%
- Population Normal (%) [2, 5]: 99.91% and 100%
- Population Pyknosed Nuclei (%) [2, 5]: 9% and 12%
- Population Tubulin-Different-Phenotype (%) [2, 5]: 0.82% and 0.28%
- Total Cell Count [2, 5]: 1134 and 425
- Population Apoptotic (%) [2, 6]: 81.63% and 92.42%
- Population Fragmented Nuclei (%) [2, 6]: 10.65% and 9.25%
- Population Healthy Nuclei (%) [2, 6]: 57.74% and 52.6%
- Population Hoechst High Intensity Objects (%) [2, 6]: 0%
- Population Membrane Permeable-Phenotype (%) [2, 6]: 3.91% and 5.49%
- Population Mitotic Cells (%) [2, 6]: 18.37% and 7.58%
- Population Normal (%) [2, 6]: 100%
- Population Pyknosed Nuclei (%) [2, 6]: 31.61% and 38.15%
- Total Cell Count [2, 6]: 310 and 173
